Series [1] deals with T1, Lysosomal alpha-mannosidase (Homo sapiens, UniProt O00754).
T1 sequence (O00754 whole entry): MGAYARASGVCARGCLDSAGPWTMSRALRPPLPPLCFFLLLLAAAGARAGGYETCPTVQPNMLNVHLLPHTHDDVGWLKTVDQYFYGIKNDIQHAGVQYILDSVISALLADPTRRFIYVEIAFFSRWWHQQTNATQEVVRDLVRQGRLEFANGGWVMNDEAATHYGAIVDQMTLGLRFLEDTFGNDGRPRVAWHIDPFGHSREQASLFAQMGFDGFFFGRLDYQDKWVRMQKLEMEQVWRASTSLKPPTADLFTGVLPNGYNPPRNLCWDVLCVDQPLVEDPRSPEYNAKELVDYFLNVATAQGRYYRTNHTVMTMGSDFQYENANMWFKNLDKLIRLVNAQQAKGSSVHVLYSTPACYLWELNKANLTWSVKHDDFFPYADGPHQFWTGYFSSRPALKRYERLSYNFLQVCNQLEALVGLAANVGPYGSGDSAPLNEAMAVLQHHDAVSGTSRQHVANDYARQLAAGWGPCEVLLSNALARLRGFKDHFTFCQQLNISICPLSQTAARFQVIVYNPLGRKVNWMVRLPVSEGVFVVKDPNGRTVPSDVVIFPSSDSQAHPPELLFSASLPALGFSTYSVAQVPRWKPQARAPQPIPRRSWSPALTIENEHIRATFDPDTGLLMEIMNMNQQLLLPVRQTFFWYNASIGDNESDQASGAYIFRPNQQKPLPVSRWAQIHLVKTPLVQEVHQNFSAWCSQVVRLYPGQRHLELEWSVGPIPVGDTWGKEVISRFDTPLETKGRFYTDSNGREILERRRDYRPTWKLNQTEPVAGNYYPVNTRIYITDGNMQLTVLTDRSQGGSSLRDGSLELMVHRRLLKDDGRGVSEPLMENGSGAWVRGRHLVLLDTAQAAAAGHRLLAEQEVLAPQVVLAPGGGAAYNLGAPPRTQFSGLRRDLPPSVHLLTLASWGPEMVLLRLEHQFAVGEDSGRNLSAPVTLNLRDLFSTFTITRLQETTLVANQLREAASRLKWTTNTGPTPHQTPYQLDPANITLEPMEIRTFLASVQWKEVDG
The series is described as follows: Inhibition of alpha-mannosidase in human HCEC. The format is cell-based. An outline of the steps: (§1)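 Cell layers extracted in pH 5.0 phosphate buffer with 0.1% Triton X-100. Extracts were preincubated with increasing inhibitor concentrations (30 min, 37 °C), then given 4-methylumbelliferyl-α-D-mannopyranoside (150 µM final). Fluorescence increase (ex 360/em 460 nm) followed for 30 min at 37 °C. KM was determined first; IC50 and Ki were derived graphically. Swainsonine served as reference.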

Series [2] is described as follows: (§2) Growth inhibition of human LN18 cells after 24 hrs by MTT assay. The class given is functional, cell-based. Particulars: LN-18, 24 h. An outline of the steps: (§3)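 Cells seeded 2 days before in the same medium (glioblastoma lines in DMEM 4.5 g/l glucose, 5% FCS; HCEC with 10% FCS), then exposed to increasing concentrations for 24 h. MTT (5 mg/ml in PBS) was added without medium change for 2 h at 37 °C. Formazan was dissolved in isopropanol-HCl and read at 540 nm. Growth inhibition is the ratio of MTT reduction, treated to untreated. Triplicate wells.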

For series [3], the system named is LNZ308. The series is described as follows: Decrease in incorporation of [3H]Mann into TCA-precipitable high molecular weight cellular molecule in human LNZ308 cells at 200 uM after 14 hrs. The format is functional, cell-based. An outline of the steps: (§4)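 Cells given 200 µM inhibitor together with [2,3,4,5-3H]-L-Leu or [2,6-3H]-D-Mann (0.4 µCi/ml final). LNZ308 were seeded 10 h before a 14 h exposure; HCEC were exposed for 6 h. Incorporation measured by 10% TCA precipitation, solubilization in 0.1 N NaOH and beta counting. The Mann/Leu ratio of decrease, treated vs. control, was calculated. Triplicate wells, means ± SD.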

Series [4] concerns the target T1, Lysosomal alpha-mannosidase. Briefly: Inhibition of alpha-mannosidase in human LNZ308 cells. The class given is cell-based. An outline of the steps:
as §1

In series [5] the test system is HCEC. Briefly: Decrease in incorporation of [3H]Mann into TCA-precipitable high molecular weight cellular molecule in human HCEC at 200 uM after 6 hrs. The format is functional, cell-based. In short, it runs like this: as §4
Series [6] is described as follows: Growth inhibition of human HCEC after 24 hrs by MTT assay. Particulars: for Activity: human, hcec. The format is cell-based. An outline of the steps: as §3
For orientation: Formazan colour is commonly taken as a measure of viable cells.

Series [7] addresses T1, Lysosomal alpha-mannosidase. Briefly: Inhibition of alpha-mannosidase in human LN18 cells. The format is cell-based. An outline of the steps:
as §1

The nature of series [8]: (§5) Growth inhibition of human LNZ308 cells after 24 hrs by MTT assay. The class given is functional, cell-based. Particulars: LNZ308, 24 h. An outline of the steps:
as §3

Series [9] in a line: Growth inhibition of melanoma cells. The class given is functional, cell-based. Particulars: Melanoma tumor cell line.
Series [10] in a line: Inhibition of jack bean alpha-mannosidase. Also on record: species or system Canavalia ensiformis. An outline of the steps:
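Jack bean enzyme (0.01–0.5 U/mL) preincubated 5 min at 20 °C with inhibitor, then reacted 20 min at 37 °C with increasing 4-nitrophenyl-α-D-mannopyranoside at pH 5.5. Stopped with 0.2 M borate pH 9.8; 4-nitrophenolate read at 410 nm. IC50 found graphically, or Ki and inhibition type from Lineweaver–Burk plots.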

Series [11] is described as follows: Inhibition of drosophila golgi alpha-mannosidase 2. An outline of the steps:
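It was preincubated 30 min at 20 °C with inhibitor added in DMSO, then given p-nitrophenyl α-mannopyranoside, all at 10% final DMSO and 20 °C. Timed aliquots were stopped with equal-volume 0.5 M sodium carbonate and read at A405. Ki was fitted by nonlinear regression on the linear portion of the time course.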

The test system of series [12] is LN-18. The series is described as §2. The format is functional, cell-based. In short, it runs like this:
as §3

Series [13] concerns LNZ308. The description is as §5. The class given is functional, cell-based. In short, it runs like this: as §3
A short description of series [14]: Growth inhibition of human HCEC at 300 uM after 24 hrs by MTT assay. The format is cell-based. Particulars: HCEC cells, read-out: GI. An outline of the steps:
as §3

A short description of series [15]: Growth inhibition of human LNZ308 cells at 300 uM after 24 hrs by MTT assay. The class given is functional. The conditions noted are these: LNZ308, 24 h, read-out: GI. An outline of the steps:
as §3

Series [16] can be described thus: Growth inhibition of human LN18 cells at 300 uM after 24 hrs by MTT assay. The format is functional. Particulars: LN-18, 24 h, read-out: GI. An outline of the steps:
as §3

Structures are written as SMILES. Activity calls are given as the source filed them. The calls are words filed in the database; no cut-off is given here.

As usually defined, the IC50 is the concentration that inhibits the measured activity by half. `CN1C(=O)[C@H](O)[C@H](O)[C@H]1CN[C@@H](COC(=O)c1ccc(Br)cc1)c1ccccc1`: the IC50 stood at 0.75 µM in [1]; 145 µM in series [2]; 7.5 µM in [4]; 100 µM in [6] (Homo sapiens, HCEC); 75 µM in series [7]; 175 µM in [8]. Also, the outcome in [3] and in series [5] was Active.

With `O=C(OC[C@H](NC[C@H]1NC[C@H](O)[C@@H]1O)c1ccccc1)c1ccc(Br)cc1`, the IC50 in [1] is 75 µM; in [4], 75 µM; in [7], 200 µM; in series [9] it was 125 µM.

As a reminder, the Ki is the dissociation constant of the complex between target and ligand, obtained from inhibition or displacement. As to `O[C@H]1[C@H]2[C@H](O)CCCN2C[C@H]1O` [TRIDOLGOSIR], the IC50 came out at 0.01 µM in [1]; 0.04 µM in series [10]; 0.04 µM in series [11]; 0.02 µM in series [4]; 0.05 µM in series [7]. Further, the Ki in [10] turned out to be 0.155 µM; in series [11] it was 0.02 µM.

Turning to `O=C1N[C@H](CN[C@@H](CO)c2ccccc2)[C@@H](O)[C@H]1O`, the values for the IC50 in series [1], in series [4] and in series [7] were 75 µM, 50 µM and 350 µM, respectively. The molecule also displayed a Ki in [10] of 4 µM. For the same molecule, the result in series [12] and in [13] was inactive. In addition, the Activity result in series [6] is listed as “Not Active”.

Regarding `OC[C@H](NC[C@H]1NC[C@H](O)[C@@H]1O)c1ccccc1`, the IC50 in series [1] is 25 µM; in [11], 80 µM; in series [4], 50 µM; in [7] it was 50 µM. The Ki in [1] came out at 23.3 µM; in series [11] it was 67 µM; in series [4], 41.5 µM; in series [7] it was 32.5 µM.

For `O=C(OC[C@H](NC[C@H]1NC(=O)[C@H](O)[C@@H]1O)c1ccccc1)c1ccc(Br)cc1`, the IC50 in [1] worked out at 75 µM; in series [4] it was 150 µM; in [7] it was 750 µM. Also, the inhibition at 24 h, 300 µM in series [14] is 85%. In addition, the inhibition of growth at 300 µM in series [15] was determined as 51%; in series [16], 59%.

As to `CN1C(=O)[C@H](O)[C@H](O)[C@H]1CN[C@@H](CO)c1ccccc1`, the figures for the IC50 in [1], in series [4] and in series [7] were 0.5 µM, 0.5 µM and 2 µM, respectively. For the same molecule, the Ki in series [1] is 0.67 µM; in series [10] it was 0.206 µM; in series [4], 0.55 µM; in [7], 3.2 µM. In addition, the outcome in [12] and in series [13] was inactive. Moreover, the Activity entry in series [6] was “Not Active”.

(Values after ChEMBL document CHEMBL1155812, “Functionalized pyrrolidine inhibitors of human type II alpha-mannosidases as anti-cancer agents: optimizing the fit to the active site” (Bioorg Med Chem, 2008).)
